Compounds with a hit are over-represented: about 2.2% of the library has one in this group of screens.
Mcl1-Noxa inh – Mcl-1/Noxa interaction inhibition | AID 1022 | actives 1.5% (n = 220,000) | Q07820 | TR-FRET Mcl-1/Noxa peptide binding, 2 h | inhibition, % at 21.7 µM;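 active means compounds that cut the protein-peptide binding signal by more than 50% relative to plate controls in a single-dose test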;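 further: His-tagged Mcl-1 with rhodamine Noxa BH3 peptide and terbium anti-His antibody; 0% = Mcl-1 plus Noxa peptide wells and 100% = peptide-only wells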
Target sequence (Q07820 whole entry, looked up): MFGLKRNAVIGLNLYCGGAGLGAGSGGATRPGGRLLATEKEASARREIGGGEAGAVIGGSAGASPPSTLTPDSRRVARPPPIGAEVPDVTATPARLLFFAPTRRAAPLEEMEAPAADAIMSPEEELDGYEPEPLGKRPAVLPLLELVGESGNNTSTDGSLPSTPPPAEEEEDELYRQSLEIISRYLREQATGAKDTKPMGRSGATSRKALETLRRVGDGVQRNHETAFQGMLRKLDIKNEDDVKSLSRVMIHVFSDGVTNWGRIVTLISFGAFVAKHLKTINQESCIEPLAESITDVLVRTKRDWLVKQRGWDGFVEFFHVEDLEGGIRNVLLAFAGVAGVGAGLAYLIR
EBV gp42 block – EBV gp42 inhibition | Fluorescence polarization binding assay, mP read-out | inhibition, % (tested at 21.74 µM) | actives 0.42% (n = 220,000) | AID 1085; in the data active means inhibition above about 50%
Target sequence (Q1HVG2 whole entry, looked up): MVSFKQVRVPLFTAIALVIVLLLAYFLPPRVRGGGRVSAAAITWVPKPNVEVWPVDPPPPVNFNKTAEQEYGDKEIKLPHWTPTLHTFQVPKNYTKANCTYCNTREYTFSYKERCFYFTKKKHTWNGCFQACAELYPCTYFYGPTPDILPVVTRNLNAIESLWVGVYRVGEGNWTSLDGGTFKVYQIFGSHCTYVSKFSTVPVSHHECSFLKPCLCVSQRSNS
Bim-Mcl-1 – inhibitors of Bim-Mcl-1 interaction, human | Q07820 | inhibition, % at 10 µM | AID 1009 | actives 0.1% (n = 190,000) | Bead-based flow cytometry, Bim peptide-Mcl-1 binding; in the data active means inhibition above about 40%;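 further: 0% = no compound tracer wells and 100% = peptide blocker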
MCL1-BIM inh – disrupts human MCL1 binding to BIM-BH3 peptide. AID 2057. inhibition, % at 10.9 µM. Q07820. GST-MCL1 / FITC-Bim-BH3 fluorescence polarization. actives 0.68% (n = 320,000);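 active means inhibition above the mean inhibition of all tested compounds plus 3 SD, set per campaign, cut at about 40% in these data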;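 further: 0% = DMSO wells and 100% = unlabeled Bim-BH3 peptide control; higher means more loss of mP so more displacement of Bim peptide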
Mcl1 Bid PPI – disrupts binding of human Mcl-1 to Bid peptide. Q07820. TR-FRET Mcl-1/Bid-Dy647 peptide binding, 1536-well. inhibition, % at 21.7 µM. actives 0.97% (n = 220,000). AID 1021;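 active means compounds that cut the binding signal by more than half at the single screening dose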;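 further: His-tagged Mcl-1 with europium anti-His antibody binding Bid BH3 peptide; 0% = Mcl-1 plus peptide wells and 100% = peptide-only wells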
RBBP9 inh – inhibitors of human serine hydrolase RBBP9. O75884. recombinant RBBP9, FP-Rh probe fluorescence polarization. inhibition, % at 7.94 µM. actives 0.2% (n = 220,000);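 active means inhibition above the campaign mean of all tested compounds plus 3 SD, cut at about 14% in these data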;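 further: plate controls were DMSO wells with RBBP9 for no effect and wells lacking RBBP9 protein for full effect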
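Assay system: recombinant human RBBP9; Reagent: Serine-hydrolase probe FP-Rh, 375 nM pre-mixing; Doses: 7.94 µM single dose, 0.794% DMSO; Incubation: 30 min then 45 min, 25 °C; Detection: fluorescence polarization (mP), excitation 525 nm, emission 598 nm; Evaluation: percent inhibition from mP, scaled between DMSO and no-protein wells.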
An asterisk follows results filed as active; i = inactive; . = no result given.

SMILES | Mcl1-Noxa inh | EBV gp42 block | Bim-Mcl-1 | MCL1-BIM inh | Mcl1 Bid PPI | RBBP9 inh
Cn1c(=O)[nH]c(=O)c2c1nc(SCC(O)CCl)n2Cc1ccccc1 (configuration not stated) | . | . | . | -2.5 | . | .
COC(=O)C1=C(C(=O)OC)[C@@H]2N(C)c3ccc(OC)cc3[C@@]23C[C@@H](C(=O)OC)N(C(=O)COCc2ccccc2)C3=N1 | . | . | . | 19.1 | . | .
Cc1c(-c2ccccc2)[n+](=O)c(-c2ccc(Cl)cc2)c(C)n1[O-] | 10.5 | -0.3 | 0.0 | -4.6 | -28.1 | -2.5
O=C(Cn1c(=O)n(Cc2ccco2)c(=O)c2c3c(sc21)CCCCC3)Nc1ccccc1 | 40.7 | -0.7 | 0.0 | 14.4 | -16.5 | -14.1
CNc1ccc(/C=C(\C#N)c2ccccn2)cc1[N+](=O)[O-] | 64.5* | -26.6 | -1.0 | 40.4* | 38.7 | -15.0
O=C(COc1ccc(/C=N/NC(=O)c2cc3ccccc3o2)cc1Cl)Nc1ccccc1 | 22.6 | -16.3 | -3.0 | -1.6 | 83.6* | -9.6
CCCCNC(=O)C1CCN(S(=O)(=O)N2CCCCCC2)CC1 | 14.9 | -9.1 | -1.0 | 0.9 | -2.8 | -0.7
COC(=O)CSc1nnc(CNc2nc(-c3ccccc3)cs2)n1C | -11.9 | -24.7 | -1.0 | 0.4 | -16.9 | 1.6
Cc1nc(NC(=O)c2ccc(Cl)cc2)sc1-c1csc(Nc2cccc(F)c2)n1 | 50.9* | 7.1 | 0.0 | -17.9 | 8.8 | -7.2
O=C(O)/C=C/C(=O)NCc1ccccc1 | 16.3 | 7.6 | -1.0 | 2.3 | -7.2 | -4.1
CSc1nc(NCc2ccco2)c2c3c(sc2n1)CN(C)CC3 | 57.3* | -6.3 | 2.0 | 17.3 | 9.4 | -11.9
CCOC(=O)c1cc(C#N)c(SCC(N)=O)[nH]c1=O | 2.7 | 13.8 | . | 37.8 | 25.8 | -2.0
CCCN(CCC)CCNc1c(NC2CCN(C(=O)OCC)CC2)c(=O)c1=O | 34.2 | -4.5 | -1.0 | 8.4 | -19.2 | -2.2
Cc1c(/C=N/Nc2ccc(F)cc2)c(O)n(C)c(=O)c1C#N | 59.9* | 8.5 | 0.0 | 7.9 | -32.3 | 4.4
COc1cccc(N2CCN(CC(=O)NC(=O)NCc3ccco3)CC2)c1 | 62.1* | 4.4 | 1.0 | 30.4 | -50.1 | 2.5
CSc1nccc(Oc2ccc(C#N)cc2)n1 | 18.5 | -10.8 | 0.0 | -4.7 | -32.5 | -3.8
O=c1cc(O)c2sc(Nc3ccc(F)c(Cl)c3)nc2[nH]1 | 52.8* | 1.2 | 3.0 | -25.1 | -94.0 | -5.4
Cc1c(C(C)NC(=O)c2cc(COc3cccc4cnccc34)on2)cnn1C (configuration not stated) | . | . | . | 4.9 | . | .
COc1cc(C2C=C(c3cccs3)Nc3ncnn32)cc(OC)c1OC (configuration not stated) | 5.2 | 105.4* | 0.0 | . | -31.3 | 2.7
Cc1ccc(C)c(NS(=O)(=O)c2ccc(OCC(=O)N3CCCC3)cc2)c1 | 8.5 | 6.0 | -4.0 | 2.2 | -28.1 | -1.2
CCC(=O)Nc1ccc(C(=O)Cn2ncc(Cl)c(Cl)c2=O)cc1 | 45.0 | -11.1 | . | 5.7 | -15.2 | -2.1
CCOc1ccc(N(C)S(=O)(=O)c2ccc3[nH]cc(C(=O)NCC4CCCO4)c(=O)c3c2)cc1 (configuration not stated) | 45.3 | 9.2 | 4.0 | -6.3 | 10.6 | 2.8
CCOc1ccc(/C=C/C(=O)Nc2ccc(N3CCOCC3)cc2)cc1 | -4.8 | -1.6 | 0.0 | -6.4 | 101.0* | -7.8
O=C(O)c1ccccc1NS(=O)(=O)c1ccc(NNC(=S)Nc2ccc(OC(F)F)cc2)c([N+](=O)[O-])c1 | 112.1* | 19.1 | -2.0 | . | 94.7* | -1.4
COc1cc(/C=C2\SC(=Nc3ccccc3)N(CCc3c[nH]c4ccccc34)C2=O)ccc1OC(C)C(=O)O (configuration not stated) | 50.6* | 13.4 | 0.0 | 9.6 | -5.7 | -8.4
SMILES | Mcl1-Noxa inh | EBV gp42 block | Bim-Mcl-1 | MCL1-BIM inh | Mcl1 Bid PPI | RBBP9 inh
O=C1c2cccc3c(O)ccc(c23)C(=O)N1Cc1ccco1 | -65.6 | 171.9* | . | . | -8.1 | 8.5
COc1cccc(C(=O)N2CCN(Cc3ccccc3C(F)(F)F)CC2)c1 | 29.8 | -17.3 | -1.0 | 4.8 | 62.4* | 0.4
CCC(=O)c1ccc(OCC(=O)NCCc2ccccn2)cc1 | 8.6 | -7.3 | -4.0 | -0.6 | 5.6 | -11.4
CCOC(=O)CCCNC(=O)CCNC(=O)c1ccc(OCC)cc1 | 65.8* | -9.6 | -1.0 | 8.8 | -12.5 | -0.3
Cc1nc(C)c(-c2csc(NCc3ccco3)n2)s1 | 22.5 | 1.7 | -1.0 | -3.8 | -0.1 | 5.3
COc1c(-c2ccc([N+](=O)[O-])cc2[N+](=O)[O-])c(=O)n(C)c(=O)n1C | . | . | . | -4.0 | . | .
O=C1/C(=C/c2ccc(N3CCOCC3)o2)SC(=Nc2ccccc2)N1CCc1c[nH]c2ccccc12 | 38.3 | -14.3 | -21.0 | -103.8 | -62.6 | 5.6
O=C(O)CCc1nn2c3ccccc3n(CC(=O)c3ccccc3)c2nc1=O | 28.5 | 11.1 | 3.0 | -4.4 | 73.6* | 11.2
O=C(c1ccc([N+](=O)[O-])cc1)N1CCC(n2nnc3cc(F)ccc32)CC1 | 21.9 | -1.0 | -2.0 | 2.7 | 8.8 | 4.1
O=C(COc1ccc(Br)cc1)Nc1nc(-c2cccnc2)cs1 | 22.4 | -9.9 | . | 1.4 | -22.3 | -5.4
Cc1cccc(NC(=O)CSc2nc(COc3ccccc3)nc3ccccc23)c1C | -4.4 | -6.6 | -3.0 | 5.8 | 33.0 | -0.5
O=C(Cc1ccc(Cl)cc1)NC1CCCCCC1 | . | . | . | 7.0 | . | .
COc1ccc(N=C2S/C(=C\c3ccc(OC(C)C(=O)O)c(OC)c3)C(=O)N2CCc2c[nH]c3ccccc23)cc1 (configuration not stated) | 82.2* | -5.9 | 2.0 | . | -16.3 | -6.0
O=[N+]([O-])c1ccc(-c2nc(NCc3ccccc3)c3ccccc3n2)cc1 | 56.3* | -40.0 | -6.0 | 1.7 | 39.3 | -0.4
COc1ccc(C(=O)Nc2ccc(N3CCCC3)cc2)cc1 | 86.3* | -6.4 | -2.0 | 12.1 | -46.6 | 5.8
O=C(Cc1sc(-c2ccccc2Cl)nc1-c1ccccc1)Nc1ccccc1 | -29.0 | -22.5 | 6.0 | 1.4 | 83.5* | -0.9
COc1ccccc1N1C(C)=CC(=C(C#N)c2nc3ccccc3s2)C=C1C | -6.5 | 164.5* | 0.0 | -12.7 | -79.4 | -8.3
CCS(=O)(=O)N1CCN(C2CCC(c3ccccc3)CC2)CC1 (configuration not stated) | 9.7 | -3.0 | 0.0 | 10.1 | 54.4* | -5.8
CC(Oc1ccc2cc(-c3ccccc3)c(=O)oc2c1)C(=O)NCC1CCC(C(=O)O)CC1 (configuration not stated) | . | . | . | -0.6 | . | .
O=[N+]([O-])c1cccc(N/N=C/c2cc([N+](=O)[O-])ccc2O)c1 | 99.7* | 18.4 | 1.0 | 0.3 | -20.2 | -3.4
O=C(c1ccc([N+](=O)[O-])cc1)N1CCN(C2=NS(=O)(=O)c3ccccc32)CC1 | . | . | . | 6.2 | . | .
COCCn1c(SCC(=O)Nc2cc(C)on2)nc2c(c1=O)SCC2 | . | . | . | 9.3 | . | .
O=C(CN1C(=O)/C(=C2\SC(=S)N(C3CCS(=O)(=O)C3)C2=O)c2ccccc21)Nc1ccccc1 (configuration not stated) | 120.7* | 43.4 | -3.0 | 11.3 | 99.1* | -3.4
Cc1ccc2nc(-c3ccc(N4C(=NC(=O)CCC(=O)O)SC5CS(=O)(=O)CC54)cc3)sc2c1 (configuration not stated) | 54.6* | 8.3 | -6.0 | 6.7 | -10.6 | 0.3
CCOC(=O)N1CCN(S(=O)(=O)c2ccc(Cl)cc2)CC1 | . | . | . | -2.3 | . | .
COc1ccc(NC(=S)Nc2ccc3nccnc3c2)cc1 | 51.8* | 4.0 | -1.0 | 6.7 | -52.5 | -2.3
O=C(NCc1cccc(Cl)c1)c1ccc(-c2csnn2)cc1 | -23.6 | -5.7 | . | 0.9 | -8.8 | -0.9
